This is a sample that favours compounds with a hit; in the whole collection about 1.4% have one here.
Dyrk1A ADPGlo: rat Dyrk1A kinase inhibitors, primary screen, biochemical, single point, plate reader. Dual specificity tyrosine-phosphorylation-regulated kinase 1A (Rattus norvegicus), Q63470. hit rate 0.43% among 310,000. AID 504441, 2011. ADP-Glo luminescence, NFATc1 peptide. inhibition, % at 12.5 µM; in the data active = inhibition above about 50%;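 note: plate controls were vehicle with enzyme for no effect and no enzyme for full effect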
CAL PDZ FP-1: untagged CAL PDZ binding inhibitors, primary screen, biochemical, fluorescence polarization, HTS; purified CAL PDZ, TMR-peptide fluorescence polarization, 1 h; hit rate 0.92% among 300,000; inhibition, % at 24.9 µM; Golgi-associated PDZ and coiled-coil motif-containing protein (Homo sapiens), Q9HD26;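 active = mean inhibition of at least 30% with at least half of replicates also reaching 30%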;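 note: 0% = DMSO neutral control and 100% = excess unlabeled competitor peptide PRC23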
PvdQ acylase: P. aeruginosa PvdQ acylase inhibitors, primary screen, biochemical, fluorescence, plate reader and imaging, single point; PvdQ acylase [Pseudomonas aeruginosa LESB58]; purified PvdQ acylase; inhibition, % at 10 µM; hit rate 0.063% among 340,000; AID 488965, 2010; in the data active = inhibition above about 30%, passing the limit was not always enough;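 note: 0% = vehicle neutral wells and 100% = reference inhibitor wells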
CAL PDZ FP-2: CAL PDZ peptide-binding inhibitors, primary screen, biochemical, fluorescence polarization, Cer-tagged CAL PDZ, HTS. Golgi-associated PDZ and coiled-coil motif-containing protein (Homo sapiens), Q9HD26. purified CAL PDZ, TMR-peptide fluorescence polarization, 1 h. inhibition, % at 20 µM. hit rate 0.02% among 330,000;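 active = highest replicate inhibition of at least 40%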;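 note: plate controls were DMSO neutral control wells for no effect and unlabeled competitor peptide control wells for full effect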
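material = purified tagged CAL PDZ domain construct (CerCALP) | buffer or medium = sodium phosphate/NaCl buffer pH 7.4 with TCEP, IgG, Thesit | reagent = TMR-labelled reporter peptide T*-PRC34 bound in PDZ groove | incubation = 1 h room-temperature incubation prior to read | measured by = fluorescence polarization (mP) | evaluation = percent inhibition from loss of millipolarization | control set = unlabelled peptide and DMSO controls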
Tb MetRS inh: T. brucei MetRS inhibitors, primary screen, biochemical, luminescence; hit rate 0.4% among 360,000; inhibition, % at 11.9 µM; purified T. brucei MetRS, ATP depletion, Kinase-Glo luminescence;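 active = inhibition above a per-plate cutoff of the control wells' mean inhibition plus 3 SD, cut at about 5.5% in these data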;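 note: 0% = DMSO wells median and 100% = median of wells with control inhibitor compound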
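Measured by: Kinase-Glo luciferase luminescence reporting remaining unconsumed ATP. Material: purified T. brucei MetRS enzyme. Doses: 11.9 µM compound single dose, 0.9% DMSO. Medium: HEPES buffer containing pyrophosphatase, BSA, spermine, DTT. Times: 15 min preincubation, 2 h reaction, all 25 °C. Reagent: methionine, ATP and bulk E. coli tRNA.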
CDK5 p35 inh: inhibitors of human CDK5/p35 kinase, primary screen, biochemical, single concentration. Cyclin-dependent kinase 5 (Homo sapiens) + Cyclin-dependent kinase 5 activator 1 (Homo …. Recombinant CDK5/p35, ADP-Glo luminescence, 60 min. inhibition, % at 10 µM. hit rate 0.01% among 330,000;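 active = highest replicate inhibition of at least 50% and at least 75% of replicates reaching 50%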;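 note: plate controls were DMSO neutral control for no effect and GW8510 at 10 µM for full effect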
Target sequence (Q00535 whole entry, looked up): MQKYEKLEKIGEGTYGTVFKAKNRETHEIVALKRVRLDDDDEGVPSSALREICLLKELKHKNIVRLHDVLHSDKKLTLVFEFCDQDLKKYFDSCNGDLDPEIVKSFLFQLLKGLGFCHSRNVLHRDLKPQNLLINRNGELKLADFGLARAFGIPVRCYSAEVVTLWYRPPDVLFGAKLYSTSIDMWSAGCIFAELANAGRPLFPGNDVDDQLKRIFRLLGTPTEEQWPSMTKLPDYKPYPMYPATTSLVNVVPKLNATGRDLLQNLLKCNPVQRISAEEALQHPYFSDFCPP
Target sequence (Q15078 whole entry, looked up): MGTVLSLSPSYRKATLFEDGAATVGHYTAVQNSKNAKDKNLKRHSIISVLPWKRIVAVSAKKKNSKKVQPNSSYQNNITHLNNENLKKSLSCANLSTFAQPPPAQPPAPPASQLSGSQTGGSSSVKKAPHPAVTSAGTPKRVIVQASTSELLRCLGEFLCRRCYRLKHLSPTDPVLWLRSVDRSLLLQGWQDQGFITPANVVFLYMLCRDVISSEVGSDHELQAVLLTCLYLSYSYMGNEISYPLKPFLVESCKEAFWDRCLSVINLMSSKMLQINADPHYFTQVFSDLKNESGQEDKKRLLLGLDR
Tb MetRS conf: T. brucei MetRS inhibitors, confirmation, biochemical, luminescence | inhibition, % at 11.9 µM | shares compounds with Tb MetRS inh | hit rate 93% among 1,400 | T. brucei MetRS enzyme, luminescence (ATP depletion) | AID 624412, 2012; in the data active = inhibition above about 7%
Jurkat tox: Jurkat T cell cytotoxicity, cytotoxicity control for T. brucei MetRS inhibitor project, luminescence, high throughput | hit rate 12% among 1,400 | AID 624413, 2012 | shares compounds with Tb MetRS inh | Jurkat cells viability, ATP luminescence | inhibition, % at 8.3 µM; in the data active = inhibition above about 15%;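 note: 0% = vehicle and 100% = reference inhibitor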
Tb MetRS inh FP: T. brucei MetRS inhibitors, orthogonal assay for T. brucei MetRS inhibitor project, biochemical, fluorescence polarization; shares compounds with Tb MetRS inh; purified T. brucei MetRS; inhibition, % at 11.9 µM; hit rate 44% among 1,400; in the data active = inhibition above about 17%;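 note: 0% = vehicle wells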
* marks the source's active call; other numbers are inactive results; . = no result shown.

SMILES	Dyrk1A ADPGlo	CAL PDZ FP-1	PvdQ acylase	CAL PDZ FP-2	Tb MetRS inh	CDK5 p35 inh	Tb MetRS conf	Jurkat tox	Tb MetRS inh FP
O=C(CSc1nnnn1-c1ccccc1)CSc1nnnn1-c1ccccc1	0.6	-2.6	2.1	-1.4	-1.1	-0.9	.	.	.
CCCCCCCCN1C(=O)[C@H](CC(=O)NCC2CCCCC2)C[C@@]2(C(=O)OCC)CCC=C12	.	.	.	.	-0.3	.	.	.	.
Cc1nnc(Nc2ccc(C(=O)O)cc2)[nH]c1=O	5.1	4.3	-8.9	-0.6	6.8*	0.4	14.3*	-0.4	2.7
COc1ccc([C@H]2CC(=O)C[C@@H](CCn3cc(C(C)C)nn3)O2)cc1	.	.	.	.	-0.6	.	.	.	.
O=C(COc1ccc(S(=O)(=O)N2CCOCC2)cc1)Nc1ccc(Br)cc1	8.5	.	-12.8	-1.6	17.6*	-0.6	50.2*	16.8*	32.6*
CC(C)(C)S(=O)N1Cc2cc(C(=O)N[C@@H]3CCN(Cc4ccccc4)C3)nc(-c3cccc(-c4cc5ccccc5o4)c3)c2[C@@H]1CCO (stereo partly specified)	.	.	.	.	-0.3	.	.	.	.
CC(C)CCn1c(N2CCCC2)nc2c1c(=O)[nH]c(=O)n2C	5.8	-1.2	-22.5	0.4	-0.3	0.7	.	.	.
Cc1ccc2nc(N/C(=N/S(=O)(=O)c3cccs3)c3ccccc3Cl)sc2c1	.	-9.3	-16.0	-6.3	6.8*	2.2	13.4*	4.1	7.8
COc1ccc(CNC(=O)CSc2nnc3c(n2)[nH]c2ccc(OC)cc23)cc1	-7.3	.	-8.2	-1.4	7.6*	0.7	35.0*	-0.9	22.3*
O=C1N=C(N2CCCCC2)S/C1=C\c1ccncc1	41.3	-4.7	-4.9	-0.1	-0.4	1.4	.	.	.
COc1ccc(CNC(=O)CCC(=O)Nc2ccc(Cl)cc2)cc1	-2.9	-1.5	-11.8	-0.6	7.1*	-0.3	17.0*	-0.8	5.7
Cc1cc2nc(-c3ccccc3)c(Cc3cccc(Cl)c3)n2c(C)c1Br	.	.	.	.	-1.2	.	.	.	.
CCCCN(C)Cc1c(C)[nH]c2ccc(C)cc2c1=O	-2.4	0.7	-12.1	-1.4	10.5*	-0.6	21.1*	-3.8	5.7
COC(=O)C(C(=O)OC)[C@@H]1C=C[C@H](C[N+](=O)[O-])N(C(C)=O)C1	4.0	-3.2	-15.5	-0.7	-0.4	-0.8	.	.	.
O=c1[nH]c(COc2ccc(Br)cc2Cl)nc2ccccc12	-1.6	0.8	-0.6	-2.2	6.2*	-0.6	30.0*	3.0	14.0
Cc1c(C(=O)NNC(=O)c2csc(N3CCOCC3)n2)cccc1[N+](=O)[O-]	.	-1.3	-14.6	-0.8	-0.2	0.2	.	.	.
CN(C(=O)c1ccc(OC2CCN(Cc3ccccn3)CC2)cc1)C1CCCCC1	0.3	-6.3	-18.0	-0.6	-0.1	0.3	.	.	.
COc1ccc(OCC(=O)Nc2ccc(S(=O)(=O)N3CCOCC3)cc2)cc1	1.5	-2.4	-9.0	-0.3	0.1	0.6	.	.	.
COc1ccc(NC(=O)CN2c3cccc4cccc(c34)S2(=O)=O)cc1OC	.	.	.	.	0.1	.	.	.	.
CCc1nc2ccc(C(=O)NCCOc3ccc(OC)cc3)cn2c1N(CC)Cc1ccc(OC)c(OC)c1	.	.	.	.	-0.2	.	.	.	.
CCC(=O)N[C@@H]1C=C[C@@H](CC(=O)NCc2ccccc2F)O[C@@H]1CO	.	.	.	.	-0.5	.	.	.	.
Cc1cc(C)c2c(=O)n3c(nc2c1)C(CC(C)C)NC(=O)c1cccnc1-3 (stereo unspecified)	.	.	.	.	0.8	.	.	.	.
C=CCNC(=S)NNC(=O)COc1ccc2cc(Br)ccc2c1	8.3	-2.8	12.3	-2.4	19.4*	1.2	46.5*	-0.7	23.6*
COc1ccc(N2CCN(C(=O)C(=O)c3cn(CC(=O)N4CCCC4)c4ccccc34)CC2)cc1	.	.	.	.	0.0	.	.	.	.
CNC(=O)c1ccc(-c2ccc(OC)cc2)s1	20.9	-4.2	-22.4	-1.0	-0.5	0.1	.	.	.
SMILES	Dyrk1A ADPGlo	CAL PDZ FP-1	PvdQ acylase	CAL PDZ FP-2	Tb MetRS inh	CDK5 p35 inh	Tb MetRS conf	Jurkat tox	Tb MetRS inh FP
Cc1ccc(F)cc1-c1cc2nc(NCCCN(C)C)n(C)c(=O)c2s1	.	.	.	.	-0.1	.	.	.	.
O=C(c1ccc(Cl)cc1)N1CCCC(C(=O)N2CCN(c3ccccc3)CC2)C1 (stereo unspecified)	.	.	.	.	0.0	.	.	.	.
O=C1NC[C@H](CCCCN2CCN(Cc3ccccc3)C(=O)C2=O)N(Cc2ccccc2)C1=O	.	.	.	.	0.0	.	.	.	.
NC(=O)CSc1nnc(Cc2csc(Nc3ccccc3)n2)n1Cc1ccccc1	-2.0	-3.4	-11.7	-1.9	9.0*	-0.8	16.0*	2.2	1.1
CC(C)C1CC(=O)NC(SCC(=O)Nc2ccc(Br)cc2)=C1C#N (stereo unspecified)	-6.8	57.4*	-14.6	0.1	11.9*	-1.9	18.2*	9.4	7.3
O=C(Cc1cccc2ccccc12)NC(=S)Nc1cccc(C(=O)O)c1	3.0	-3.6	-5.7	-0.9	-0.3	-3.0	.	.	.
Cc1ccc2nc(C(C)(C)C)c(Cc3cccc(F)c3)n2c1	.	.	.	.	0.6	.	.	.	.
Cc1ccc(C(C#N)c2ccc3c(C(F)(F)F)cc(C(F)(F)F)nc3n2)cc1 (stereo unspecified)	1.1	-3.4	-10.5	-1.9	-0.7	2.9	.	.	.
COCCN(C(=O)c1csnn1)C(C(=O)NC1CCCCC1)c1ccc(Cl)cc1 (stereo unspecified)	-3.5	-1.7	-9.5	-2.8	9.2*	1.1	2.0	-1.8	-2.2
O=C1CC(c2nc3ccccc3[nH]2)CN1c1cccc(C(F)(F)F)c1 (stereo unspecified)	12.3	.	-18.8	-4.5	20.8*	0.0	26.8*	5.6	9.9
COc1ccccc1NS(=O)(=O)c1cccc(NC(=O)Nc2cccc(Cl)c2)c1	-3.7	-6.6	2.7	-4.5	31.1*	-1.6	41.1*	7.3	71.9*
